# Laboratory results: ChEMBL document CHEMBL4196238, “Synthesis and Antiviral Evaluation of Carbocyclic Nucleoside Analogs of Nucleoside Reverse Transcriptase Translocation Inhibitor MK-8591 (4'-Ethynyl-2-fluoro-2'-deoxyadenosine)” (J Med Chem, 2018)
# Columns and labels:
# [1] = test system: Human immunodeficiency virus 1; test: Antiviral activity against HIV1 infected in human PBMC incubated for 24 hrs in presence of 10% NHS by GFP based single cycle HIV replication assay; type: functional, organism-based; conditions: Human immunodeficiency virus 1, PBMC
# Method in brief: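 Human PBMCs infected with wild-type HIV-1 were tested in a single-cycle HIV replication assay containing 10% normal human serum (NHS), and IC50 values were determined.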
# [2] = Cytotoxicity in human MT4 cells expressing GFP assessed as reduction in cell viability incubated for 48 hrs by cell-titer-Glo luminescent cell viability assay; type: cell-based
# Method in brief: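 CC50 values were determined in the MT4 cell line under 10% NHS conditions.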
# [3] = Oral bioavailability in Sprague-Dawley rat at 2 mg/kg; type: ADME, organism-based; conditions: in vivo
# Method in brief: (§1)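 Male Sprague–Dawley rats were dosed intravenously at 1 mg/kg or orally at 2 mg/kg, and pharmacokinetic parameters were derived from plasma data for each route.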
# [4] = AUC (0 to infinity) in Sprague-Dawley rat at 1 mg/kg, iv; type: ADME, organism-based; set-up: dose 1 mg/kg, time infinity, route intravenous; conditions: in vivo; method in brief: as §1
# [5] = Half life in Sprague-Dawley rat at 1 mg/kg, iv; type: ADME, organism-based; conditions: in vivo; method in brief: as §1
# [6] = Clearance in Sprague-Dawley rat at 1 mg/kg, iv; type: ADME, organism-based; conditions: in vivo; method in brief: as §1
# [7] = AUC (0 to infinity) in Sprague-Dawley rat at 2 mg/kg, po; type: ADME, organism-based; set-up: dose 2 mg/kg, time infinity, route oral; conditions: in vivo; method in brief: as §1
# [8] = Half life in human CD4+ CEM cells at 0.1 to 10 uM by HPLC method; type: ADME, cell-based, CCRF-CEM
# [9] = target: Human immunodeficiency virus type 1 reverse transcriptase (Human immunodeficiency virus 1, UniProt Q72547); test: Inhibition of full-length wild-type HIV1 reverse transcriptase expressed in Escherichia coli BL21(DE3) pre-incubated for 30 mins before addition of template/primer substrate and measured after 90 mins
# [10] = Oral bioavailability in Sprague-Dawley rat at 5 mg/kg; type: ADME, organism-based; conditions: in vivo
# [11] = AUC (0 to infinity) in Sprague-Dawley rat at 5 mg/kg, po; type: ADME, organism-based; set-up: dose 5 mg/kg, time infinity, route oral; conditions: in vivo
Compound,IC50 [1],CC50 at 48 h [2],IC50 [9],other results
C#C[C@@]1(CO[P@@](=O)(N[C@@H](C)C(=O)OC(C)C)Oc2ccccc2)C[C@H](n2cnc3c(OCC)nc(N)nc32)C[C@H]1O,382 nM,> 4200 nM,,
C#C[C@]1(CO)C[C@@H](n2cnc3c(=O)[nH]c(N)nc32)C[C@@H]1O,24 nM,> 42000 nM,,bioavailability [3]: 91%; AUC(0-inf) [4]: 1.82 µM·h; half-life [5]: 9.8 h; clearance [6]: 32.4 mL/min/kg; AUC(0-inf) [7]: 3.3 µM·h
C#C[C@@]1(CO)C[C@H](n2cnc3c(=O)[nH]c(N)nc32)C[C@H]1O,> 2100 nM,> 42000 nM,,
C#C[C@]1(CO[P@@](=O)(N[C@@H](C)C(=O)OC(C)C)Oc2ccccc2)C[C@@H](n2cnc3c(OCC)nc(N)nc32)C[C@@H]1O,3 nM,> 42000 nM,,
C#C[C@]1(COP(=O)(O)OP(=O)(O)OP(=O)(O)O)O[C@@H](n2cnc3c(N)nc(F)nc32)C[C@@H]1O,,,,half-life at up to 10 µM [8]: > 120 h
N#CC1(CO)CC(n2cnc3c(N)nc(F)nc32)CC1O (racemic),> 2100 nM,> 42000 nM,,
C#CC1(COP(=O)(O)OP(=O)(O)OP(=O)(O)O)CC(n2cc(C)c(=O)[nH]c2=O)CC1O (racemic),,,114 nM,
Cc1cn(C2CC(O)C(C#N)(CO)C2)c(=O)[nH]c1=O (racemic),> 2100 nM,> 42000 nM,,
C#CC1(COP(=O)(O)OP(=O)(O)OP(=O)(O)O)CC(n2cnc3c(N)nc(Cl)nc32)CC1O (racemic),,,20200 nM,
N#CC1(CO)CC(n2cnc3c(=O)[nH]c(N)nc32)CC1O (racemic),1150 nM,> 42000 nM,,
C#CC1(CO)CC(n2cnc3c(=O)[nH]c(N)nc32)CC1O (racemic),33 nM,> 42000 nM,,
Cc1cn(C2CC(O)C(C#N)(COP(=O)(O)OP(=O)(O)OP(=O)(O)O)C2)c(=O)[nH]c1=O (racemic),,,523 nM,
C#CC1(COP(=O)(O)OP(=O)(O)OP(=O)(O)O)CC(n2cnc3c(N)nc(F)nc32)CC1O (racemic),,,3460 nM,
C#CC1(CO)CC(n2cc(C)c(=O)[nH]c2=O)CC1O (racemic),> 2100 nM,> 42000 nM,,
C#CC1(CO)CC(n2cnc3c(N)nc(Cl)nc32)CC1O (racemic),232 nM,> 42000 nM,,
C#CC1(CO)CC(n2cnc3c(N)nc(F)nc32)CC1O (racemic),201 nM,> 42000 nM,,
N#CC1(COP(=O)(O)OP(=O)(O)OP(=O)(O)O)CC(n2cnc3c(=O)[nH]c(N)nc32)CC1O (racemic),,,444 nM,
C#CC1(COP(=O)(O)OP(=O)(O)OP(=O)(O)O)CC(n2cnc3c(=O)[nH]c(N)nc32)CC1O (racemic),,,324 nM,
C#C[C@]1(CO)O[C@@H](n2cnc3c(N)nc(F)nc32)C[C@@H]1O [ISLATRAVIR],0.21 nM,> 4200 nM,,AUC(0-inf) [4]: 0.78 µM·h; bioavailability [10]: > 100%; half-life [5]: 0.7 h; clearance [6]: 72 mL/min/kg; AUC(0-inf) [11]: 5 µM·h
Nc1ccn([C@@H]2CS[C@H](COP(=O)(O)OP(=O)(O)OP(=O)(O)O)O2)c(=O)n1 [LAMIVUDINE TRIPHOSPHATE],,,15 nM,
Nc1ccn([C@@H]2CS[C@H](CO)O2)c(=O)n1 [LAMIVUDINE],171 nM,> 42000 nM,,
